Reference: ChEMBL document CHEMBL4196130, “3-(2-Carboxyethyl)indole-2-carboxylic Acid Derivatives: Structural Requirements and Properties of Potent Agonists of the Orphan G Protein-Coupled Receptor GPR17” (J Med Chem, 2018)
Activity calls are given as the source filed them. The rule behind the calls is not given here.

Experiments:
[1] = target: T1, Uracil nucleotide/cysteinyl leukotriene receptor (Homo sapiens, UniProt Q13304); assay: Agonist activity at human GPR17 expressed in human 1321N1 cells assessed as induction of calcium mobilization after 1 hr by Oregon Green BAPTA-1/AM dye-based fluorescence assay; type: functional, cell-based
T1 sequence (Q13304 whole entry): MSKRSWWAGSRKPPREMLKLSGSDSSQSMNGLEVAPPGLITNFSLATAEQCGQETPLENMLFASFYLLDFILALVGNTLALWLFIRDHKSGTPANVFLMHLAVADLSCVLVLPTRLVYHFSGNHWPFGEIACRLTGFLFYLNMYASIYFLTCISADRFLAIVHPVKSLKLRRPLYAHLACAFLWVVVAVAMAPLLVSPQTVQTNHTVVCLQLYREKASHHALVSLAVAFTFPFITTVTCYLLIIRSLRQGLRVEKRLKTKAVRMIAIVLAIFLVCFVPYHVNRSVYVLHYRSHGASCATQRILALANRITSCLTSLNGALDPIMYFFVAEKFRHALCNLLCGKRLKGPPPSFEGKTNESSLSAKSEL
Method in brief: (§1)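 Stably transfected 1321N1 astrocytoma cells were trypsin/EDTA-harvested, held 45 min at 37°C, then loaded 1 h at 25°C in KRH buffer pH 7.4 with 3 µM Oregon Green BAPTA-1/AM and 1% Pluronic F127, washed, and plated at ~16,000 cells/well. Fluorescence was read at 520 nm for 30 s after compound injection. Efficacy was expressed relative to the maximum given by 10 µM MDL 29,951. EC50 came from concentration-response curves, run for compounds exceeding 50% stimulation at 10 µM. At least three independent experiments, each in duplicate.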

[2] = target: T1, Uracil nucleotide/cysteinyl leukotriene receptor; assay: Agonist activity at human GPR17 expressed in human 1321N1 cells assessed as induction of calcium mobilization at >=10 uM after 1 hr by Oregon Green BAPTA-1/AM dye-based fluorescence assay relative to control; type: functional, cell-based
[3] = target: T1, Uracil nucleotide/cysteinyl leukotriene receptor; assay: Agonist activity at human GPR17 expressed in human 1321N1 cells assessed as induction of calcium mobilization after 1 hr by Oregon Green BAPTA-1/AM dye-based fluorescence assay relative to MDL 29,951; type: functional, cell-based; method in brief: as §1
[4] = target: Uracil nucleotide/cysteinyl leukotriene receptor (Rattus norvegicus, UniProt Q09QM4); assay: Agonist activity at rat GPR17 expressed in HEK293 cells assessed as induction of intracellular calcium mobilization by calcium 5-dye based assay; type: functional, cell-based
Sequence of Uracil nucleotide/cysteinyl leukotriene receptor (Rattus norvegicus, UniProt Q09QM4) (Q09QM4 whole entry): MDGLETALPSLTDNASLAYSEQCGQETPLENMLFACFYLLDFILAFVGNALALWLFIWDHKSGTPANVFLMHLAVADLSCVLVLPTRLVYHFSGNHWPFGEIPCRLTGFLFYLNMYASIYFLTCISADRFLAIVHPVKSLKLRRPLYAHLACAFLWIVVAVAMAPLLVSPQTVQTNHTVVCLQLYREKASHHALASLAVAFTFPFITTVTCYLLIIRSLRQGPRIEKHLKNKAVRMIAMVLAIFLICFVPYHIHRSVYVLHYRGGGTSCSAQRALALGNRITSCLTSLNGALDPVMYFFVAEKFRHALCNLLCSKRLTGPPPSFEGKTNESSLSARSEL
Method in brief: (§2)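 HEK293 cells expressing rat or mouse GPR17 were seeded at 60,000 cells/well on poly-D-lysine plates and loaded 40 min with Calcium 5 indicator dye. Calcium signals were read on a plate reader. EC50 was obtained by nonlinear regression of concentration-response data. Means ± SEM from 3 independent experiments.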

[5] = target: Uracil nucleotide/cysteinyl leukotriene receptor (Mus musculus, UniProt Q6NS65); assay: Agonist activity at mouse GPR17 expressed in HEK293 cells assessed as induction of intracellular calcium mobilization by calcium 5-dye based assay; type: functional, cell-based; method in brief: as §2
Sequence of Uracil nucleotide/cysteinyl leukotriene receptor (Mus musculus, UniProt Q6NS65) (Q6NS65 whole entry): as the sequence (Q09QM4 whole entry) above, with D2N, T6A, A15S, S270A counted along it

[6] = target: Uracil nucleotide/cysteinyl leukotriene receptor (Rattus norvegicus) (UniProt Q09QM4); assay: Agonist activity at rat GPR17 expressed in HEK293 cells assessed as induction of intracellular calcium mobilization at 10 uM by calcium 5-dye based assay relative to MDL 29,951; type: functional, cell-based
Sequence of Uracil nucleotide/cysteinyl leukotriene receptor (Rattus norvegicus) (Q09QM4 whole entry): as the sequence (Q09QM4 whole entry) above

[7] = target: Uracil nucleotide/cysteinyl leukotriene receptor (Mus musculus) (UniProt Q6NS65); assay: Agonist activity at mouse GPR17 expressed in HEK293 cells assessed as induction of intracellular calcium mobilization at 10 uM by calcium 5-dye based assay relative to MDL 29,951; type: functional, cell-based
Sequence of Uracil nucleotide/cysteinyl leukotriene receptor (Mus musculus) (Q6NS65 whole entry): as the sequence (Q09QM4 whole entry) above, with D2N, T6A, A15S, S270A counted along it

[8] = target: P2Y purinoceptor 1 (Homo sapiens) (UniProt P47900); assay: Agonist activity at human P2Y1 receptor transfected in human 1321N1 cells assessed as induction of calcium mobilization after 30 mins in presence of ADP by fluo-4 dye based assay; type: functional, cell-based
Sequence of P2Y purinoceptor 1 (Homo sapiens) (P47900 whole entry): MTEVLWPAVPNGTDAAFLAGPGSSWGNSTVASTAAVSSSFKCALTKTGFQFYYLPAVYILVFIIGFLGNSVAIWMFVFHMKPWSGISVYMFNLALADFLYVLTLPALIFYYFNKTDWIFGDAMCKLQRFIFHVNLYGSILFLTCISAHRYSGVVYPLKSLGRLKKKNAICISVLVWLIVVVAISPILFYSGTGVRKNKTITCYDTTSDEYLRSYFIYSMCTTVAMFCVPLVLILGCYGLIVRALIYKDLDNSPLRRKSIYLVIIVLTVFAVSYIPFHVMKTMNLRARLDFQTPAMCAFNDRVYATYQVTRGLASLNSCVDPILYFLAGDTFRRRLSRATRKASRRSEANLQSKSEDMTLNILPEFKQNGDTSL
Method in brief: (§3)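 Calcium mobilization was measured in 1321N1 astrocytoma cells stably transfected with human P2Y1, P2Y2, P2Y4 or P2Y6 receptors, read on a Flexstation III microplate reader.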

P2Y purinoceptor 2 = P2Y purinoceptor 2 (Homo sapiens, UniProt P41231); assay: Agonist activity at human P2Y2 receptor transfected in human 1321N1 cells assessed as induction of calcium mobilization after 30 mins in presence of UTP by fluo-4 dye based assay; type: functional, cell-based; method in brief: as §3
Sequence of P2Y purinoceptor 2 (P41231 whole entry): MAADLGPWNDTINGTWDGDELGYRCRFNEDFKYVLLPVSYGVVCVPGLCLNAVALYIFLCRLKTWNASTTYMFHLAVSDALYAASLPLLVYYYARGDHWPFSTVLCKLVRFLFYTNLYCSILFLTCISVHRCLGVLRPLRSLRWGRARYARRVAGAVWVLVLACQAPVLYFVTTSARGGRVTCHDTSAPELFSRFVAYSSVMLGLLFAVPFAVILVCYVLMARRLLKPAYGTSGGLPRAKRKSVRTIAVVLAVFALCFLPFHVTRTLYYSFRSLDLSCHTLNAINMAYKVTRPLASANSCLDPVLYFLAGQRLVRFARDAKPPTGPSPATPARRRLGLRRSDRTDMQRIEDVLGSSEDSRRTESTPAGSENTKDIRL

[9] = target: P2Y purinoceptor 4 (Homo sapiens) (UniProt P51582); assay: Agonist activity at human P2Y4 receptor transfected in human 1321N1 cells assessed as induction of calcium mobilization after 30 mins in presence of UTP by fluo-4 dye based assay; type: functional, cell-based; method in brief: as §3
Sequence of P2Y purinoceptor 4 (Homo sapiens) (P51582 whole entry): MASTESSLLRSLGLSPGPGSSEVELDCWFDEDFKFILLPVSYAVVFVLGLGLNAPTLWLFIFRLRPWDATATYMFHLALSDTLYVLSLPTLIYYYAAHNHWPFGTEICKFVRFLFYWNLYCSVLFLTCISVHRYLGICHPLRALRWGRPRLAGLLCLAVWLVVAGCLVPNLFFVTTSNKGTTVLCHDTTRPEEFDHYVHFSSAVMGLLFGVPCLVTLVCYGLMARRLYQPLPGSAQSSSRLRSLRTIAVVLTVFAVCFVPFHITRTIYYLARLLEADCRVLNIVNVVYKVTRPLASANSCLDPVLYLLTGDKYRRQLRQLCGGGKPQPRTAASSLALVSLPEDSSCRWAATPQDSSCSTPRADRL

[10] = target: P2Y purinoceptor 6 (Homo sapiens) (UniProt Q15077); assay: Agonist activity at human P2Y6 receptor transfected in human 1321N1 cells assessed as induction of calcium mobilization after 30 mins in presence of UDP by fluo-4 dye based assay; type: functional, cell-based; method in brief: as §3
Sequence of P2Y purinoceptor 6 (Homo sapiens) (Q15077 whole entry): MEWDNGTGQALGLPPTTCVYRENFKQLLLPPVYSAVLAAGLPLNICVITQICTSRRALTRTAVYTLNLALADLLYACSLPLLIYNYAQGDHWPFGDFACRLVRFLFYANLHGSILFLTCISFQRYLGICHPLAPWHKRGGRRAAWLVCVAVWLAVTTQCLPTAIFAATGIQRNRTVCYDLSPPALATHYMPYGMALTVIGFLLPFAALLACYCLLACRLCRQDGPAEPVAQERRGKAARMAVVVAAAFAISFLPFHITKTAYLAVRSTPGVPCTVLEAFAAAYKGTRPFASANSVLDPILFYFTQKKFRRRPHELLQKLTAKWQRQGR

[11] = target: P2Y purinoceptor 12 (Homo sapiens) (UniProt Q9H244); assay: Agonist activity at human P2Y12 receptor transfected in CHO cells assessed as induction of beta-arrestin translocation; type: functional, cell-based
Sequence of P2Y purinoceptor 12 (Homo sapiens) (Q9H244 whole entry): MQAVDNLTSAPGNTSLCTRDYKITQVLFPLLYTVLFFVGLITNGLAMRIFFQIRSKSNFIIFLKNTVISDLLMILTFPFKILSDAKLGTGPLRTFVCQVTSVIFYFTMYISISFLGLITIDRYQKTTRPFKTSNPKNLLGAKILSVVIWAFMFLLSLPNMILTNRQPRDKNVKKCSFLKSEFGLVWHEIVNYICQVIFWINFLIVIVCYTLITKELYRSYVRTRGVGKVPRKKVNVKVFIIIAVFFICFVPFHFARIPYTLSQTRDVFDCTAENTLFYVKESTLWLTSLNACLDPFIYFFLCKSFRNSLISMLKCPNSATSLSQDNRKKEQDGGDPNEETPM
Method in brief: (§4)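 β-Arrestin translocation assays were run in CHO cells stably transfected with human P2Y12 or P2Y14 receptors.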

[12] = target: T2, P2Y purinoceptor 14 (Homo sapiens) (UniProt Q15391); assay: Agonist activity at human P2Y14 receptor transfected in CHO cells assessed as induction of beta-arrestin translocation; type: functional, cell-based; method in brief: as §4
T2 sequence (whole entry): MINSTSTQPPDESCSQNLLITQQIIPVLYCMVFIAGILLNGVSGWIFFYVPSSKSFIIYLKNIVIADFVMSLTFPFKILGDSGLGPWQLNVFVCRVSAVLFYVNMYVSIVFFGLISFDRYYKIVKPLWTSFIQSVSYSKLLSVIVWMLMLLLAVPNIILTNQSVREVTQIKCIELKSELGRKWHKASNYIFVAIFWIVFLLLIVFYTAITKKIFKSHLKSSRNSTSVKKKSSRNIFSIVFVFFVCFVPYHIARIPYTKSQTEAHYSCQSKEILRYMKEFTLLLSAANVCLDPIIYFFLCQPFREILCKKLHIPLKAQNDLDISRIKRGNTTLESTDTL

[13] = Selectivity ratio of EC50 for rat GPR17 expressed in HEK293 cells to EC50 for human GPR17 expressed in human 1321N1 cells; type: cell-based
[14] = Selectivity ratio of EC50 for mouse GPR17 expressed in HEK293 cells to EC50 for human GPR17 expressed in human 1321N1 cells; type: cell-based
[15] = target: T1, Uracil nucleotide/cysteinyl leukotriene receptor; assay: Displacement of [3H]PSB-12150 from human GPR17 expressed in CHO cell membranes after 60 mins by liquid scintillation counting
Method in brief: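 Membranes from CHO cells stably expressing human GPR17 were incubated 60 min at 25°C with 25 nM [3H]PSB-12150 (17 Ci/mmol), 10 mM MgCl2 and increasing test compound concentrations. Bound radioligand was separated by GF/B filtration and counted by liquid scintillation. Nonspecific binding was defined with 100 µM unlabeled PSB-12150. Ki came from the Cheng-Prusoff equation with KD 1190 nM. Three independent experiments in duplicate.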

[16] = target: T1, Uracil nucleotide/cysteinyl leukotriene receptor; assay: Agonist activity at human GPR17 expressed in human 1321N1 cells assessed as induction of calcium mobilization at 30 uM after 1 hr by Oregon Green BAPTA-1/AM dye-based fluorescence assay relative to control; type: functional, cell-based
[17] = target: T1, Uracil nucleotide/cysteinyl leukotriene receptor; assay: Agonist activity at human GPR17 expressed in human 1321N1 cells assessed as induction of calcium mobilization at >30 uM after 1 hr by Oregon Green BAPTA-1/AM dye-based fluorescence assay relative to control; type: functional, cell-based
Glutamate NMDA receptor = assay: Displacement of [3H]CCP from NMDA receptor glutamate binding site in rat cortical and hippocampal membranes
Homo sapiens = species: Homo sapiens; assay: Selectivity ratio of EC50 for human P2Y2 receptor transfected in human 1321N1 cells to EC50 for human GPR17 expressed in human 1321N1 cells; type: cell-based
[18] = target: T1, Uracil nucleotide/cysteinyl leukotriene receptor; assay: Agonist activity at human GPR17 expressed in human 1321N1 cells assessed as induction of calcium mobilization at >10 uM after 1 hr by Oregon Green BAPTA-1/AM dye-based fluorescence assay relative to control; type: functional, cell-based

## O=C(O)CCc1c(C(=O)O)[nH]c2cccc(F)c12
[1]
  EC50: ≥ 10 µM
[2]
  Activity: 44%

## CCCCCCOc1ccc2c(CCC(=O)O)c(C(=O)O)[nH]c2c1
[1]
  EC50: 0.115 µM
[3]
  Emax: 62%
[4]
  EC50: 5.31 µM
[5]
  EC50: 5.51 µM
[6]
  Emax: 53%
[7]
  Emax: 28%
[8]
  Activity: inactive
P2Y purinoceptor 2
  Activity: inactive
[9]
  Activity: inactive
[10]
  Activity: inactive
[11]
  Activity: inactive
[12]
  Activity: inactive
[13]
  Ratio EC50: 34 to 48
[14]
  Ratio EC50: 34 to 48
[15]
  Ki: 1.5 µM

## O=C(O)CCc1c(C(=O)O)[nH]c2cccc(Cl)c12
[1]
  EC50: 30 µM
[16]
  Activity: 52%

## O=C(O)CCc1c(C(=O)O)[nH]c2c(Cl)cccc12
[1]
  EC50: > 30 µM
[17]
  Activity: 5%
Glutamate NMDA receptor
  IC50: > 1000 µM

## CCCCCCOc1cc(Cl)c2c(CCC(=O)O)c(C(=O)O)[nH]c2c1
[1]
  EC50: 0.067 µM
[3]
  Emax: 95%
[4]
  EC50: 2.3 µM
[5]
  EC50: 3.03 µM
[6]
  Emax: 77%
[7]
  Emax: 59%
[8]
  Activity: inactive
P2Y purinoceptor 2
  EC50: ≥ 50 µM
[9]
  Activity: inactive
[10]
  Activity: inactive
[11]
  Activity: inactive
[12]
  Activity: inactive
Homo sapiens
  Ratio EC50: > 700
[13]
  Ratio EC50: 34 to 48
[14]
  Ratio EC50: 34 to 48
[15]
  Ki: 13.1 µM

## CCCCCCOc1cc(Cl)cc2[nH]c(C(=O)O)c(CCC(=O)O)c12
[1]
  EC50: > 10 µM
[18]
  Activity: 40%

## O=C(O)CCc1c(C(=O)O)[nH]c2ccc(Cl)cc12
[1]
  EC50: > 30 µM
[17]
  Activity: 11%
Glutamate NMDA receptor
  IC50: 35 µM
